Laboratory results taken from ChEMBL document CHEMBL1131270, “Fluorescent probes for adenosine receptors: synthesis and biology of N6-dansylaminoalkyl-substituted NECA derivatives” (Bioorg Med Chem Lett, 1998).

Columns and labels:
Adenosine A2 receptor = Adenosine A2 receptor (Rattus norvegicus, UniProt P29276+P30543); assay: Binding affinity for adenosine A2 receptor of rat striatal membrane using [3H]CGS-21680
Method in brief: (§1)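 Competition binding on rat membrane preparations: cerebral cortex for A1 with [3H]-CHA, striatum for A2 with [3H]-CGS 21680. Membrane preparation and assay followed an earlier published method. IC50 values were converted to Ki with the Cheng–Prusoff equation and reported as mean ± S.E. of three experiments.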

Adenosine receptor A3 = biological target: T1, Adenosine receptor A3 (Rattus norvegicus, UniProt P28647); assay: Binding affinity for adenosine A3 receptor of rat testis membrane using [3H](R)-PIA
T1 sequence (P28647 whole entry): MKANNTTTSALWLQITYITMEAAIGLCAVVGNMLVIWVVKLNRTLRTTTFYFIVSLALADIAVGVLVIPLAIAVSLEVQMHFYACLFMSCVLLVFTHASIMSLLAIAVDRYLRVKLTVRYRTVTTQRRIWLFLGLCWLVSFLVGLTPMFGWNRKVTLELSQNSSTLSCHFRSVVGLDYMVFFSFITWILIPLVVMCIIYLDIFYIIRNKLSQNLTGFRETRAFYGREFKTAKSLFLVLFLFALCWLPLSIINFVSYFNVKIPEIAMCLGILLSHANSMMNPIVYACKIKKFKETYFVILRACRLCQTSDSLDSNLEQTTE
Method in brief: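 Rat testis membranes were labelled with [3H]-(R)-PIA for A3 binding, with 150 nM DPCPX present to block A1 receptors. Membrane preparation and assay followed an earlier published method. IC50 values were converted to Ki by Cheng–Prusoff and reported as mean ± S.E. of three experiments.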

Adenosine receptor A1 = biological target: T2, Adenosine receptor A1 (Rattus norvegicus, UniProt P25099); assay: Binding affinity for adenosine A1 receptor of rat cerebral cortex membrane using [3H]CHA; assay type: tissue-based; method in brief: as §1
T2 sequence (P25099 whole entry): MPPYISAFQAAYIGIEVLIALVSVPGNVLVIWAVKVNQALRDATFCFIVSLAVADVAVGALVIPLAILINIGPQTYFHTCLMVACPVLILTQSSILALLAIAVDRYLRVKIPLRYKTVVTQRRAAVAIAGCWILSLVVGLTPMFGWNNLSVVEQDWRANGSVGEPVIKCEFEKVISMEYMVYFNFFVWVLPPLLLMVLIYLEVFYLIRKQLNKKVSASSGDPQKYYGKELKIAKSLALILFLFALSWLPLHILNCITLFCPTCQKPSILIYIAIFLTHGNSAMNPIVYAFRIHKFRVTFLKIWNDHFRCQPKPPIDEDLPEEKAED

| SMILES | Ki (Adenosine A2 receptor) | Ki (Adenosine receptor A3) | Ki (Adenosine receptor A1) |
| --- | --- | --- | --- |
| CCNC(=O)[C@H]1OC(n2cnc3c(NCCCNS(=O)(=O)c4cccc5c(N(C)C)cccc45)ncnc32)[C@H](O)[C@@H]1O (stereo partly drawn) | 4300 nM | 1800 nM | 42 nM |
| CCNC(=O)[C@H]1OC(n2cnc3c(NCCCCNS(=O)(=O)c4cccc5c(N(C)C)cccc45)ncnc32)[C@H](O)[C@@H]1O (stereo partly drawn) | 9500 nM | 2000 nM | 70 nM |
| CCNC(=O)[C@H]1OC(n2cnc3c(NCCCCCCCCNS(=O)(=O)c4cccc5c(N(C)C)cccc45)ncnc32)[C@H](O)[C@@H]1O (stereo partly drawn) | > 10000 nM | 252 nM | 111 nM |

Results, then the compound that gave them:

| Ki (Adenosine A2 receptor) | Ki (Adenosine receptor A3) | Ki (Adenosine receptor A1) | SMILES |
| --- | --- | --- | --- |
| > 10000 nM | 2500 nM | 3400 nM | CCNC(=O)[C@H]1OC(n2cnc3c(NCCCCCCCCCCCCNS(=O)(=O)c4cccc5c(N(C)C)cccc45)ncnc32)[C@H](O)[C@@H]1O (stereo partly drawn) |
| > 10000 nM | 1100 nM | 234 nM | CCNC(=O)[C@H]1OC(n2cnc3c(NCCCCCCCCCCNS(=O)(=O)c4cccc5c(N(C)C)cccc45)ncnc32)[C@H](O)[C@@H]1O (stereo partly drawn) |
| 4300 nM | 3600 nM | 27 nM | CCNC(=O)[C@H]1OC(n2cnc3c(NCCCCCCNS(=O)(=O)c4cccc5c(N(C)C)cccc45)ncnc32)[C@H](O)[C@@H]1O (stereo partly drawn) |
